Among the data in ChEMBL document CHEMBL3351267, “Curcuminoid derivatives enhance telomerase activity in an in vitro TRAP assay” (Bioorg Med Chem Lett, 2014) are Activity, fold change (FC) and inhibition values, retold here.

The source made the active and inactive calls. No cut-off for these calls is given here. Bounds are passed on as bounds.

For assay [1], the target named is Telomerase reverse transcriptase (Homo sapiens) (UniProt O14746). Nature of the assay: Activation of human telomerase activity expressed in HEK293T cells incubated for 30 mins by modified TRAP assay. The format is cell-based. The conditions noted are these: HEK-293T. In outline: (§1)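 Telomerase came from crude lysate of HEK293T cells transfected with hTERT and hTR plasmids. MTS primer and compound were incubated in telomerase reaction buffer at 30 °C for 30 min, then removed by two phenol–chloroform extractions. Products were ethanol-precipitated, PCR-amplified with FAM-tagged primer, run on 8% non-denaturing acrylamide and phosphorimaged. Accumulated product intensity was averaged over three independent experiments.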

For assay [2] the target is unchanged. Nature of the assay: Activation of human telomerase activity expressed in HEK293T cells assessed as increase in telomer products length incubated for 30 mins by modified TRAP assay. The format is cell-based. To be noted: HEK-293T. A digest of the protocol:
as §1

For assay [3] the target is unchanged. Nature of the assay: Activation of human telomerase activity expressed in HEK293T cells assessed as increase in telomer products length at 40 uM by modified TRAP assay and phosphorimage analysis. The format is cell-based. The conditions noted are these: HEK-293T, TDE = time-dependent effect. A digest of the protocol:
(§2)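 This was a time course at 40 µM compound, with the compound-free set run in parallel. The telomerase source was lysate of HEK293T cells transfected with hTERT/hTR. Reactions ran at 30 °C, and 100 µl was withdrawn at set times and heat-stopped at 95 °C for 10 min. Products were purified, PCR-amplified with FAM primer, and separated on 8% non-denaturing gel with phosphorimaging. Intensities came from three independent experiments.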

For assay [4] the target is unchanged. Nature of the assay: Activation of human telomerase activity expressed in HEK293T cells assessed as increase in telomer products intensity incubated for 30 mins by modified TRAP assay. The conditions noted are these: HEK-293T. Format: cell-based. A digest of the protocol:
as §1

Assay [5] shares this target. Nature of the assay: Activation of human telomerase activity expressed in HEK293T cells incubated for 30 mins by modified TRAP assay and phosphorimage analysis. To be noted: HEK-293T. The format is cell-based. In outline:
as §1

Assay [6] shares this target. Nature of the assay: Activation of human telomerase activity expressed in HEK293T cells at 60 uM incubated for 30 mins by modified TRAP assay and phosphorimage analysis. The conditions noted are these: HEK-293T. The format is cell-based. In outline:
as §1

Assay [7] has the same target. The assay is described as follows: Activation of human telomerase activity expressed in HEK293T cells at 60 uM incubated for 30 mins by modified TRAP assay. The format is cell-based. To be noted: HEK-293T. A digest of the protocol:
as §1

A further assay has as its system Thermus aquaticus. Nature of the assay: Inhibition of Thermus aquaticus DNA polymerase at 5 uM.
The target of assay [8] is Telomerase reverse transcriptase (Homo sapiens) (UniProt O14746). Nature of the assay: Activation of human telomerase activity expressed in HEK293T cells assessed as increase in telomer products intensity at 40 uM by modified TRAP assay and phosphorimage analysis. The format is cell-based. To be noted: HEK-293T, TDE = time-dependent effect. In outline: as §2
Assay [9] has the same target. Nature of the assay: Activation of human telomerase activity expressed in HEK293T cells at 20 to 60 uM incubated for 30 mins by modified TRAP assay. The format is cell-based. The conditions noted are these: HEK-293T. A digest of the protocol:
as §1

Sequence of Telomerase reverse transcriptase (Homo sapiens) (O14746 whole entry): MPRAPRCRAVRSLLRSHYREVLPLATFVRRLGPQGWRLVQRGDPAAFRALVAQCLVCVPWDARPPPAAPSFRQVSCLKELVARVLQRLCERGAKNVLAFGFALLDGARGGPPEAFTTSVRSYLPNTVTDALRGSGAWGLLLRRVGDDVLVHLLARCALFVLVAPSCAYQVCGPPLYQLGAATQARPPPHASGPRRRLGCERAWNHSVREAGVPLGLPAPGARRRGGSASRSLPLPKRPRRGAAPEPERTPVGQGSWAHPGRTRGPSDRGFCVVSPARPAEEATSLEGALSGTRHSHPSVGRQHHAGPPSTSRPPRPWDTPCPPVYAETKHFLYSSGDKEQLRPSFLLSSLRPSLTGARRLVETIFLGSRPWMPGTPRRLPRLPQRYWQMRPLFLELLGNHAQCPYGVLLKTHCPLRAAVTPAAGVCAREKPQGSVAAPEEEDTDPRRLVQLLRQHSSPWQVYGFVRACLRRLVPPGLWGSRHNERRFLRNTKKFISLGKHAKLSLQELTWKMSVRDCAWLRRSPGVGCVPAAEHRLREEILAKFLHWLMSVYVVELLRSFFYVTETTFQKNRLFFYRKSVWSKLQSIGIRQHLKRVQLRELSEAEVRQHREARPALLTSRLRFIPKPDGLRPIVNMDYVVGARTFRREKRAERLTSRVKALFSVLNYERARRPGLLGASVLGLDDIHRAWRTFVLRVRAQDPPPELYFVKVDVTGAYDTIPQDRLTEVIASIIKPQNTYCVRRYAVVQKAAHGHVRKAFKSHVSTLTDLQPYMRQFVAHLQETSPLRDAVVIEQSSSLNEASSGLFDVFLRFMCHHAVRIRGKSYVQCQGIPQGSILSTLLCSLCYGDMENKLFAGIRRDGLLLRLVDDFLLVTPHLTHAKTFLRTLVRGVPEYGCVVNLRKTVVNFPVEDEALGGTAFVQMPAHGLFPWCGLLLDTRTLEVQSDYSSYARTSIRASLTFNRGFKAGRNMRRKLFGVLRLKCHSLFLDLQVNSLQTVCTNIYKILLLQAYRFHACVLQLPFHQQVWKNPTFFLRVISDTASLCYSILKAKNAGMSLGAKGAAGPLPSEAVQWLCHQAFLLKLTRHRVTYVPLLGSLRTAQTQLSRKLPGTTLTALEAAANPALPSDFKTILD

On to `COc1cc(CCC(O)CC(O)CCc2ccc(O)c(OC)c2)ccc1O` (stereo not given), for which the outcome in assay [1] was inactive.
Consider `COc1cc(/C=C/C(=O)CC(=O)/C=C/c2ccc(OCCCCC[n+]3ccccc3)c(OC)c2)ccc1OCCCCC[n+]1ccccc1`, for which the Activity entry in [2] was “Dose-dependent effect”; in [3], “tde”; in assay [4] it was “Dose-dependent effect”; in assay [1], “Dose-dependent effect”; in assay [5], “Dose-dependent effect”; in assay [8], “tde”. The fold change (FC) in [6] was less than 5; in assay [7], 5. For the same compound, the inhibition result in the assay on Thermus aquaticus was “Active”.
As for `COc1cc(CC/C=C/C(=O)CCc2ccc(OCCCCC[n+]3ccccc3)c(OC)c2)ccc1OCCCCC[n+]1ccccc1`, the result in assay [9] was inactive.
Regarding `COc1cc(/C=C/C(=O)CC(=O)/C=C/c2ccc(O)c(OC)c2)ccc1O`, the result in [1] was inactive.
`COc1cc(/C=C/C(=O)CC(=O)/C=C/c2ccc(O)cc2)ccc1OCCCCC[n+]1ccccc1` had a fold change (FC) in assay [7] of 3.
Turning to `COc1cc(/C=C/C(O)=C/C(=O)/C=C/c2ccc(O)cc2)ccc1O`, the result in assay [1] was inactive.
Regarding `COc1cc(/C=C/c2cc(/C=C/c3ccc(OCCCCC[n+]4ccccc4)c(OC)c3)on2)ccc1OCCCCC[n+]1ccccc1`, in assay [7], the fold change (FC) came to 3.
As for `COc1cc(CCC(=O)CC(=O)CCc2ccc(O)c(OC)c2)ccc1O`, the outcome in [1] was inactive.
On to `O=C(/C=C/c1ccc(O)cc1)CC(=O)/C=C/c1ccc(O)cc1`, for which the outcome in assay [1] was inactive.
For `COc1cc(/C=C/C(=O)CC(=O)/C=C/c2ccc(OCCCCC[n+]3ccccc3)c(OC)c2)ccc1O`, the fold change (FC) in assay [7] was found to be 3.
The same measure, in the same setting: the value for `COc1cc(/C=C/C(=O)CC(=O)/C=C/c2ccc(OCCCCC[n+]3ccccc3)cc2)ccc1O` was 3.
Turning to `COc1cc(/C=C/C(=O)CC(=O)/C=C/c2ccc(OCCO)c(OC)c2)ccc1OCCO`, in [1], the result was inactive.
